ChEMBL document CHEMBL1150419, “Structure-activity relationships of a peptide inhibitor of the human FcRn:human IgG interaction” (Bioorg Med Chem, 2008)
pIC50, pKd: −log10 of the molar value. Square brackets hold non-standard residues; d marks the D form. Peptide text beside a SMILES is read from it. NMeA = CN[C@@H](C)C(=O)O; Dab = NCC[C@H](N)C(=O)O; βAla = NCCC(=O)O

Experiments:
[1] = target: T1, IgG receptor FcRn large subunit p51 (Homo sapiens, UniProt P55899); test: Binding affinity to human FcRn at pH 6 by surface plasmon resonance assay
Summary of the method: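 Soluble human FcRn coupled to the dextran surface of a CM5 chip; peptide dilutions flowed over the chip. The equilibrium response at each dilution was plotted against concentration and fitted to a steady-state affinity model to give Kd.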

[2] = target: T1, IgG receptor FcRn large subunit p51; test: Inhibition of human IgG binding to soluble human FcRn by ELISA
Summary of the method: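 Biotinylated soluble human FcRn immobilized on neutravidin plates, incubated with hIgG (3 nM, constant) and peptide at varying concentrations for 2 h at 37 °C. After washing, bound hIgG detected with peroxidase-conjugated hIgG-specific Fab fragments.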

T1 sequence (P55899 whole entry): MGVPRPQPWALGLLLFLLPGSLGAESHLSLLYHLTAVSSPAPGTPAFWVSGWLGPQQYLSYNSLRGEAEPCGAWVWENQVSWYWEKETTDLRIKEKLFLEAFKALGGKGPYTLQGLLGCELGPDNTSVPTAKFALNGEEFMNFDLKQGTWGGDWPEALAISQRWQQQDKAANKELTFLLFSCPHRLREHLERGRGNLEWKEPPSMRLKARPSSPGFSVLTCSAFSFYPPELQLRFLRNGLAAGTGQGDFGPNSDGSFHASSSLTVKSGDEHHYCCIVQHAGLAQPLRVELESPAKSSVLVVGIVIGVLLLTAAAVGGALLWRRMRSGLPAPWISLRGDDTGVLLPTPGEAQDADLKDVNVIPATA

Compound	pKd [1]	pIC50 [2]
CC(C)C[C@H](NC(=O)CNC(=O)CNC(=O)[C@H](Cc1ccccc1)NC(=O)[C@H](Cc1cnc[nH]1)NC(=O)CNC(=O)[C@@H](NC(=O)[C@H](CS)NC(=O)[C@H](Cc1ccccc1)NC(=O)[C@H](CCCNC(=N)N)NC(=O)[C@@H](N)CCC(N)=O)[C@@H](C)O)C(=O)N[C@@H](Cc1ccccc1)C(=O)N1CCC[C@H]1C(=O)N[C@@H](CS)C(=O)N[C@@H](CC(N)=O)C(=O)NCC(=O)N1CCC[C@H]1C(=O)O	3.64	< 3.90
CC(C)C[C@H](NC(=O)CNC(=O)CNC(=O)[C@H](Cc1cccc(Cl)c1)NC(=O)[C@H](Cc1cnc[nH]1)NC(=O)CNC(=O)[C@@H](NC(=O)[C@@H](NC(=O)[C@H](Cc1ccccc1)NC(=O)[C@H](CCCNC(=N)N)NC(=O)[C@@H](N)CCC(N)=O)C(C)(C)S)[C@@H](C)O)C(=O)N[C@@H](Cc1ccc(O)cc1)C(=O)N1CCC[C@H]1C(=O)N[C@@H](CS)C(=O)O	3.64	5.43
CC(C)C[C@@H](C(=O)N[C@@H](Cc1ccc(O)cc1)C(=O)N1CCC[C@H]1C(=O)N[C@@H](CS)C(=O)O)N(C)C(=O)CN(C)C(=O)CNC(=O)[C@H](Cc1ccccc1)NC(=O)[C@H](Cc1cnc[nH]1)NC(=O)CNC(=O)[C@@H](NC(=O)[C@@H](NC(=O)[C@H](Cc1ccccc1)NC(=O)[C@@H](N)CCCNC(=N)N)C(C)(C)S)[C@@H](C)O	7.51	6.24
CC(C)C[C@@H](C(=O)N[C@@H](Cc1ccc(O)cc1)C(=O)N1CCC[C@H]1C(=O)N[C@@H](CS)C(=O)O)N(C)C(=O)CN1CCC[C@@H](NC(=O)[C@H](Cc2ccccc2)NC(=O)[C@H](Cc2cnc[nH]2)NC(=O)CNC(=O)[C@@H](NC(=O)[C@H](NC(=O)[C@H](Cc2ccccc2)NC(=O)[C@@H](N)CCCNC(=N)N)C(C)(C)S)[C@@H](C)O)C1=O	7.37	6.28
CC(C)C[C@H](NC(=O)CNC(=O)CNC(=O)[C@H](Cc1ccccc1)NC(=O)[C@H](Cc1cnc[nH]1)NC(=O)[C@H](C)NC(=O)[C@@H](NC(=O)[C@H](CS)NC(=O)[C@H](Cc1ccccc1)NC(=O)[C@H](CCCNC(=N)N)NC(=O)[C@@H](N)CCC(N)=O)[C@@H](C)O)C(=O)N[C@@H](Cc1ccc(O)cc1)C(=O)N1CCC[C@H]1C(=O)N[C@@H](CS)C(=O)N[C@@H](CC(N)=O)C(=O)NCC(=O)N1CCC[C@H]1C(=O)O	< 3.60	< 3.90
CC(C)C[C@H](NC(=O)CNC(=O)CNC(=O)[C@H](Cc1ccccc1)NC(=O)[C@H](Cc1cnc[nH]1)NC(=O)CNC(=O)[C@@H](NC(=O)[C@H](CCN)NC(=O)[C@H](Cc1ccccc1)NC(=O)[C@H](CCCN=C(N)N)NC(=O)[C@@H](N)CCC(N)=O)[C@@H](C)O)C(=O)N[C@@H](Cc1ccc(O)cc1)C(=O)N1CCC[C@H]1C(=O)N[C@@H](CCC(=O)O)C(=O)N[C@@H](CC(N)=O)C(=O)NCC(=O)N1CCC[C@H]1C(=O)O (H-QRF[Dab]TGHFGGLYPENGP-OH)	5.32	4.09
CC(C)C[C@H](NC(=O)CNC(=O)CNC(=O)[C@H](Cc1ccccc1)NC(=O)[C@H](Cc1cnc[nH]1)NC(=O)CCNC(=O)[C@@H](NC(=O)[C@H](CS)NC(=O)[C@H](Cc1ccccc1)NC(=O)[C@H](CCCNC(=N)N)NC(=O)[C@@H](N)CCC(N)=O)[C@@H](C)O)C(=O)N[C@@H](Cc1ccc(O)cc1)C(=O)N1CCC[C@H]1C(=O)N[C@@H](CS)C(=O)N[C@@H](CC(N)=O)C(=O)NCC(=O)N1CCC[C@H]1C(=O)O (H-QRFCT[βAla]HFGGLYPCNGP-OH)	< 3.60	< 3.90
CC(C)C[C@H](NC(=O)CNC(=O)CNC(=O)[C@H](Cc1ccccc1)NC(=O)[C@H](Cc1cnc[nH]1)NC(=O)[C@@H](C)NC(=O)[C@@H](NC(=O)[C@H](CS)NC(=O)[C@H](Cc1ccccc1)NC(=O)[C@H](CCCN=C(N)N)NC(=O)[C@@H](N)CCC(N)=O)[C@@H](C)O)C(=O)N[C@@H](Cc1ccc(O)cc1)C(=O)N1CCC[C@H]1C(=O)N[C@@H](CS)C(=O)N[C@@H](CC(N)=O)C(=O)NCC(=O)N1CCC[C@H]1C(=O)O	< 3.60	< 3.90
CC(C)C[C@H](NC(=O)CNC(=O)CNC(=O)[C@@H](NC(=O)[C@H](Cc1cnc[nH]1)NC(=O)CNC(=O)[C@@H](NC(=O)[C@@H](NC(=O)[C@H](Cc1ccccc1)NC(=O)[C@H](CCCN=C(N)N)NC(=O)[C@@H](N)CCC(N)=O)C(C)(C)S)[C@@H](C)O)C(c1ccccc1)c1ccccc1)C(=O)N[C@@H](Cc1ccc(O)cc1)C(=O)N1CCC[C@H]1C(=O)N[C@@H](CS)C(=O)O	3.64	4.49
CC(C)C[C@@H](C(=O)N[C@@H](Cc1ccc(O)cc1)C(=O)N1CCC[C@H]1C(=O)N[C@@H](CS)C(=O)O)N(C)C(=O)CN(C)C(=O)CNC(=O)[C@H](Cc1ccccc1)NC(=O)[C@H](C)NC(=O)CNC(=O)[C@@H](NC(=O)[C@@H](NC(=O)[C@H](Cc1ccccc1)NC(=O)[C@@H](N)CCCNC(=N)N)C(C)(C)S)[C@@H](C)O	5.00	< 4.00
CC(C)C[C@H](NC(=O)CNC(=O)C(C)(C)NC(=O)[C@H](Cc1ccccc1)NC(=O)[C@H](Cc1cnc[nH]1)NC(=O)CNC(=O)[C@@H](NC(=O)[C@@H](NC(=O)[C@H](Cc1ccccc1)NC(=O)[C@H](CCCNC(=N)N)NC(=O)[C@@H](N)CCC(N)=O)C(C)(C)S)[C@@H](C)O)C(=O)N[C@@H](Cc1ccc(O)cc1)C(=O)N1CCC[C@H]1C(=O)N[C@@H](CS)C(=O)N[C@@H](CC(N)=O)C(=O)NCC(=O)N1CCC[C@H]1C(=O)O	5.28	4.77
CC(C)C[C@H](NC(=O)CNC(=O)[C@@H](Cc1ccccc1)NC(=O)[C@H](Cc1ccccc1)NC(=O)[C@H](Cc1cnc[nH]1)NC(=O)CNC(=O)[C@@H](NC(=O)[C@@H](NC(=O)[C@H](Cc1ccccc1)NC(=O)[C@H](CCCNC(=N)N)NC(=O)[C@@H](N)CCC(N)=O)C(C)(C)S)[C@@H](C)O)C(=O)N[C@@H](Cc1ccc(O)cc1)C(=O)N1CCC[C@H]1C(=O)N[C@@H](CS)C(=O)N[C@@H](CC(N)=O)C(=O)NCC(=O)N1CCC[C@H]1C(=O)O	6.29	5.55
CC(C)C[C@@H](C(=O)N[C@@H](Cc1ccc(O)cc1)C(=O)N1CCC[C@H]1C(=O)N[C@@H](CS)C(=O)O)N(C)C(=O)CNC(=O)CNC(=O)[C@H](Cc1ccccc1)NC(=O)[C@H](Cc1cnc[nH]1)NC(=O)CNC(=O)[C@@H](NC(=O)[C@@H](NC(=O)[C@H](Cc1ccccc1)NC(=O)[C@@H](N)CCCN=C(N)N)C(C)(C)S)[C@@H](C)O	7.23	5.68
CC(C)C[C@H](NC(=O)CNC(=O)CNC(=O)[C@H](Cc1ccccc1)NC(=O)[C@H](Cc1cnc[nH]1)NC(=O)CNC(=O)[C@@H](NC(=O)[C@H](CS)NC(=O)[C@H](Cc1ccccc1)NC(=O)[C@H](C)NC(=O)[C@@H](N)CCC(N)=O)[C@@H](C)O)C(=O)N[C@@H](Cc1ccc(O)cc1)C(=O)N1CCC[C@H]1C(=O)N[C@@H](CS)C(=O)N[C@@H](CC(N)=O)C(=O)NCC(=O)N1CCC[C@H]1C(=O)O	5.11	4.64
CC(C)C[C@H](NC(=O)CNC(=O)CNC(=O)[C@H](Cc1ccccc1)NC(=O)[C@H](Cc1cnc[nH]1)NC(=O)CNC(=O)[C@@H](NC(=O)[C@H](CS)NC(=O)[C@H](Cc1ccccc1)NC(=O)[C@H](CCCNC(=N)N)NC(=O)[C@@H](N)CCC(N)=O)[C@@H](C)O)C(=O)N[C@@H](Cc1ccc(O)cc1)C(=O)N1CCC[C@H]1C(=O)N[C@@H](CS)C(=O)N[C@@H](CC(N)=O)C(=O)NCC(=O)N1CCC[C@H]1C(=O)O	5.29	4.40
CC(C)C[C@H](NC(=O)CN1CCCC[C@@H](NC(=O)[C@H](Cc2ccccc2)NC(=O)[C@H](Cc2cnc[nH]2)NC(=O)CNC(=O)[C@@H](NC(=O)[C@@H](NC(=O)[C@H](Cc2ccccc2)NC(=O)[C@@H](N)CCCN=C(N)N)C(C)C)[C@@H](C)O)C1=O)C(=O)N[C@@H](Cc1ccc(O)cc1)C(=O)N1CCC[C@H]1C(=O)N[C@@H](C)C(=O)O	5.64	4.64
CC(C)C[C@H](NC(=O)CNC(=O)CNC(=O)[C@H](Cc1ccccc1)NC(=O)[C@H](Cc1cnc[nH]1)NC(=O)CNC(=O)[C@H](C)N(C)C(=O)[C@H](CS)NC(=O)[C@H](Cc1ccccc1)NC(=O)[C@H](CCCNC(=N)N)NC(=O)[C@@H](N)CCC(N)=O)C(=O)N[C@@H](Cc1ccc(O)cc1)C(=O)N1CCC[C@H]1C(=O)N[C@@H](CS)C(=O)N[C@@H](CC(N)=O)C(=O)NCC(=O)N1CCC[C@H]1C(=O)O (H-QRFC[NMeA]GHFGGLYPCNGP-OH)	4.74	3.77
CC(C)C[C@@H](C(=O)N[C@@H](Cc1ccc(O)cc1)C(=O)N1CCC[C@H]1C(=O)N[C@@H](CS)C(=O)N[C@@H](CC(N)=O)C(=O)NCC(=O)N1CCC[C@H]1C(=O)O)N(C)C(=O)CNC(=O)[C@@H](C)NC(=O)[C@H](Cc1ccccc1)NC(=O)[C@H](Cc1cnc[nH]1)NC(=O)CNC(=O)[C@@H](NC(=O)[C@@H](NC(=O)[C@H](Cc1ccccc1)NC(=O)[C@H](CCCNC(=N)N)NC(=O)[C@@H](N)CCC(N)=O)C(C)(C)S)[C@@H](C)O	6.64	5.49
CC(C)C[C@H](NC(=O)CNC(=O)CNC(=O)[C@@H]1Cc2ccccc2CN1C(=O)[C@H](Cc1cnc[nH]1)NC(=O)CNC(=O)[C@@H](NC(=O)[C@@H](NC(=O)[C@H](Cc1ccccc1)NC(=O)[C@H](CCCNC(=N)N)NC(=O)[C@@H](N)CCC(N)=O)C(C)(C)S)[C@@H](C)O)C(=O)N[C@@H](Cc1ccc(O)cc1)C(=O)N1CCC[C@H]1C(=O)N[C@@H](CS)C(=O)N[C@@H](CC(N)=O)C(=O)NCC(=O)N1CCC[C@H]1C(=O)O	< 3.60	< 3.90
CC(C)C[C@@H](C(=O)N[C@@H](Cc1ccc(O)cc1)C(=O)N1CCC[C@H]1C(=O)N[C@@H](CS)C(=O)N[C@@H](CC(N)=O)C(=O)NCC(=O)N1CCC[C@H]1C(=O)O)N(C)C(=O)CNC(=O)[C@@H](Cc1ccccc1)NC(=O)[C@H](Cc1ccccc1)NC(=O)[C@H](Cc1cnc[nH]1)NC(=O)CNC(=O)[C@@H](NC(=O)[C@@H](NC(=O)[C@H](Cc1ccccc1)NC(=O)[C@H](CCCNC(=N)N)NC(=O)[C@@H](N)CCC(N)=O)C(C)(C)S)[C@@H](C)O	6.62	5.89
